The list is not random: actives were taken first. Their share in the collection is about 2.4%.
Mdm2 ligase inh: Mdm2 E3 ligase (human) inhibition; AID 1230; cell-based MDM2 ubiquitination luciferase reporter, 2 h; 0 = plate control, 100 = twice control, blank-subtracted; Q00987; 0.11% of 210,000 active; signal enhancement, % at 5 µM;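 active = signal enhancement of 30% or more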;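 also: luminescence tracks abundance of the self-degrading MDM2-luciferase fusion protein; higher signal means inhibition of MDM2 E3 ligase activity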
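Material: stable MDM2–luciferase fusion reporter cells / Quantity: 2000 cells/well / Dosing: single 5 µM compound dose, 0.2% final DMSO / Buffer or medium: DMEM / Schedule: 4 h cell settling then 2 h compound exposure, 37 °C / Detection: luminescence with SteadyLite reagent, 15 min at room temperature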
Hck-Nef inh: inhibitors of human Hck kinase activated by Nef. P08631. Recombinant Hck-YEEI plus Nef, Z-Lyte FRET kinase assay. inhibition, % at 20 µM. 0.68% of 220,000 active. AID 463187;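 active = Hck-Nef kinase inhibition above about 50%, limit read from the data; inactive = inhibition below that limit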
Target sequence (P08631 whole entry, looked up): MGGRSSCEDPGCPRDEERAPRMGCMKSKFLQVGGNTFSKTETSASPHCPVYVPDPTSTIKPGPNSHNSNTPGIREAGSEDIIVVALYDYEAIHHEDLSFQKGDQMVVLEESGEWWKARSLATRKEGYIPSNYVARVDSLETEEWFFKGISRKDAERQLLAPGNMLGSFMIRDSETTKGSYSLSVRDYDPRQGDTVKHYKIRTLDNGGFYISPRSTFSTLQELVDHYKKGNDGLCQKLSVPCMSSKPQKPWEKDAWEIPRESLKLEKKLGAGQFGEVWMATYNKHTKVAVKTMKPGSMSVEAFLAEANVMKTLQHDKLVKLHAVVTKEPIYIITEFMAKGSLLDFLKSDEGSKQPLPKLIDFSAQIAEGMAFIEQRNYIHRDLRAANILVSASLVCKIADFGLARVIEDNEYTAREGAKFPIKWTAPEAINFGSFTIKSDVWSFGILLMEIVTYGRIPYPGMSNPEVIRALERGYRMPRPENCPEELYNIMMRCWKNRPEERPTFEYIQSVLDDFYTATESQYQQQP
L929 necroptosis: blocks zVAD induced death of L929 cells. 0.38% of 220,000 active. viability rescue, % at 10 µM. L929 zVAD necroptosis rescue, ATP luminescence, 24 h; with zVAD 60 µM. AID 1377;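 active = activation, scaled between plate controls, above about 75%, limit read from the data; inactive = activation under that limit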
Autophagy mod: autophagy modulation, high-content screen; calls only at 10 µM (by protocol); MEF GFP-LC3 puncta imaging; test concentration mostly 10 µM; 0.98% of 190,000 active;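 active = percentage of spot-positive cells more than 3 SD above its plate mean, without a fluorescence outlier flag or 80% toxicity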
TNF death inh: TNF-alpha cell death inhibition in Jurkat FADD-/- cells; Jurkat FADD-/- TNF necroptosis rescue, ATP luminescence, 24 h; 0 = TNF only, 100 = no-TNF cells; activation (protection from cell death), % at 10 µM; 0.068% of 220,000 active;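 active = activation, meaning protection from cell death, of at least 50% relative to plate controls; inactive = activation below 50%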;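 also: necroptosis triggered by 40 ng/mL TNF-alpha added together with compound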
Dynein transport: blocks dynein driven cargo transport along microtubules; 0.47% of 220,000 active; z-score, hits read low; 3617.4 mouse cells, GR-EGFP nuclear translocation imaging; test concentration mostly 20 µM; stimulated with dexamethasone, 1 µM; stronger effect = lower value;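 active = plate z-score of nuclear minus cytoplasmic receptor signal below a set negative limit, without overly bright fluorescence or cell loss, cut at about -3.5 in these data, passing the limit was not always enough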;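 also: z-score of nuclear minus cytoplasmic ring GR-EGFP intensity difference per well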
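Medium: Induction medium lacking tetracycline, stripped serum | Probe or stimulus: 1.0 µM final dexamethasone stimulus | Schedule: 48 h induction, then 1 h compound, then 30 min agonist, 37 °C | Signal: Automated 10x imaging of fixed Hoechst-stained cells | Evaluation: Per-cell GR-EGFP intensity, nucleus versus surrounding cytoplasmic ring, well-averaged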
A number is an active result.

`Cc1ccc(S(=O)(=O)N[C@H](C(=O)Oc2ccc3c(C(F)(F)F)cc(=O)oc3c2)c2ccccc2)cc1` gave Mdm2 ligase inh inactive, Hck-Nef inh inactive, L929 necroptosis inactive, Autophagy mod inactive, TNF death inh inactive and Dynein transport inactive.
For Cc1cc2[nH]c3c(c[n+](C)c4ccccc34)c2cc1C the results were Mdm2 ligase inh inactive, Hck-Nef inh inactive, L929 necroptosis inactive, Autophagy mod active, TNF death inh inactive and Dynein transport -4.4.
`COc1ccc(-c2ccc(CO)o2)cc1N` gave Mdm2 ligase inh inactive, Hck-Nef inh inactive, L929 necroptosis inactive, Autophagy mod active, TNF death inh inactive and Dynein transport inactive.
Screening CCCC(=O)N1CCN(S(=O)(=O)c2cc(Cl)ccc2OC)CC1 returned Mdm2 ligase inh inactive, Hck-Nef inh inactive, L929 necroptosis inactive, Autophagy mod inactive, TNF death inh inactive and Dynein transport inactive.
Screening CC(=O)Nc1cc(OC(C)=O)c2nonc2c1OC(C)=O returned Hck-Nef inh inactive, L929 necroptosis inactive, Autophagy mod inactive, TNF death inh inactive and Dynein transport -5.1.
CC(=O)/C(=C\N(C)C)Sc1ccc(Cl)cc1 was read as Mdm2 ligase inh inactive, Hck-Nef inh inactive, L929 necroptosis inactive, TNF death inh inactive and Dynein transport inactive.
`Nc1nc(SCc2ccc(Cl)cc2Cl)nc2nc3c(cc12)CCCC3` gave Mdm2 ligase inh inactive, Hck-Nef inh inactive, L929 necroptosis inactive, Autophagy mod active, TNF death inh inactive and Dynein transport inactive.
Screening Cc1ccc(NC(=O)CN2C(=O)C3C4C=CC(C4)C3C2=O)cc1 (configuration not stated) returned Mdm2 ligase inh inactive, Hck-Nef inh inactive, L929 necroptosis inactive, Autophagy mod active, TNF death inh inactive and Dynein transport inactive.
`O=C(CC1SC2=NCCN2C1=O)Nc1ccc(Cl)cc1` (configuration not stated) gave Mdm2 ligase inh inactive, Hck-Nef inh inactive, L929 necroptosis inactive, Autophagy mod active, TNF death inh inactive and Dynein transport inactive.
COc1cc(C(=O)N/N=C(\C)c2ccc3c(c2)OCO3)cc(OC)c1OC was read as Mdm2 ligase inh inactive, Hck-Nef inh inactive, L929 necroptosis inactive, Autophagy mod active, TNF death inh inactive and Dynein transport inactive.
For CC(=O)NC(C)C(=O)OCC(=O)c1ccc(-c2ccccc2)cc1 (configuration not stated) the results were Mdm2 ligase inh inactive, Hck-Nef inh inactive, L929 necroptosis inactive, Autophagy mod active, TNF death inh inactive and Dynein transport inactive.
CN(C)Cc1c(O)ccc2c(-c3ccccc3)cc(=O)oc12 was read as Mdm2 ligase inh inactive, Hck-Nef inh inactive, L929 necroptosis inactive, Autophagy mod inactive, TNF death inh inactive and Dynein transport inactive.
For CCC(=O)OCCNc1cc(Sc2nc3ccccc3s2)c2nonc2c1[N+](=O)[O-] the results were Mdm2 ligase inh inactive, Hck-Nef inh inactive, L929 necroptosis inactive, Autophagy mod inactive, TNF death inh inactive and Dynein transport inactive.
Screening CC(Cc1cccs1)NC(=O)Nc1ccc(Cl)c(Cl)c1 (configuration not stated) returned Mdm2 ligase inh inactive, Hck-Nef inh inactive, L929 necroptosis inactive, Autophagy mod inactive, TNF death inh inactive and Dynein transport inactive.
For CN(C)C(=O)N1CCC(C(=O)NCc2ccccc2)CC1 the results were Mdm2 ligase inh inactive, Hck-Nef inh inactive, L929 necroptosis inactive, Autophagy mod inactive, TNF death inh inactive and Dynein transport inactive.
COc1ccc(NC(=O)CN(C)Cc2c(F)cccc2Cl)cc1S(=O)(=O)N1CCCCC1 was read as Mdm2 ligase inh inactive, Hck-Nef inh inactive, L929 necroptosis inactive, Autophagy mod inactive, TNF death inh inactive and Dynein transport inactive.
`CN1CCN(c2ccc(NC(=O)c3ccc(-c4ccc(Br)cc4)o3)cc2)CC1` gave Mdm2 ligase inh inactive, Hck-Nef inh inactive, L929 necroptosis inactive, Autophagy mod active, TNF death inh inactive and Dynein transport inactive.
CCCN(CCC)CCCNC(=S)Nc1ccc2nc(N3CCCC3)cc(C)c2c1 was read as Mdm2 ligase inh inactive, Hck-Nef inh inactive, L929 necroptosis inactive, Autophagy mod inactive, TNF death inh inactive and Dynein transport inactive.
`Cc1ccc(C)c(NC(=S)Nc2ccc(S(=O)(=O)Nc3ncccn3)cc2)c1` gave Mdm2 ligase inh inactive, Hck-Nef inh inactive, L929 necroptosis inactive, Autophagy mod active, TNF death inh inactive and Dynein transport inactive.
For COc1ccccc1-c1nnc(NC(=O)c2ccc3c(c2)OCO3)s1 the results were Mdm2 ligase inh inactive, Hck-Nef inh inactive, L929 necroptosis inactive, Autophagy mod active, TNF death inh inactive and Dynein transport inactive.
Screening NNC(=O)CCc1ccc(S(=O)(=O)N2CCOCC2)cc1 returned Mdm2 ligase inh inactive, Hck-Nef inh inactive, L929 necroptosis inactive, Autophagy mod inactive, TNF death inh inactive and Dynein transport inactive.
`CC(C)c1nnc(NC(=O)c2ccc3c(c2)OCO3)s1` gave Mdm2 ligase inh inactive, Hck-Nef inh inactive, L929 necroptosis inactive, Autophagy mod inactive, TNF death inh inactive and Dynein transport inactive.
`CCn1c(SCc2ccc(C(=O)Nc3nccs3)cc2)nnc1-c1ccc(NC(C)=O)cc1` gave Mdm2 ligase inh inactive, Hck-Nef inh inactive, L929 necroptosis inactive, Autophagy mod inactive, TNF death inh inactive and Dynein transport inactive.
O=C(Nc1ccccc1N1CCN(c2ccccc2)CC1)C12CC3CC(CC(C3)C1)C2 was read as Hck-Nef inh inactive, L929 necroptosis inactive, Autophagy mod active, TNF death inh inactive and Dynein transport inactive.
`O=C(Nc1ccc(F)cc1)c1ccccc1S(=O)(=O)c1ccccc1[N+](=O)[O-]` gave Mdm2 ligase inh 49, Hck-Nef inh inactive, L929 necroptosis inactive, Autophagy mod inactive, TNF death inh inactive and Dynein transport inactive.
`O=C1OCc2cccc([N+](=O)[O-])c21` gave Mdm2 ligase inh inactive, Hck-Nef inh inactive, L929 necroptosis inactive, Autophagy mod inactive, TNF death inh inactive and Dynein transport inactive.
O=C1NC(=O)c2cc(NC(=O)C3CCCCC3)ccc21 was read as Mdm2 ligase inh inactive, Hck-Nef inh inactive, L929 necroptosis inactive, Autophagy mod inactive, TNF death inh inactive and Dynein transport inactive.

Screening data from PubChem.
